Screening results: PubChem BioAssay, Broad Institute
N-glyco inh = N-linked glycosylation inhibition; D54 ERlucT glycosylation luciferase reporter, 24 h; percent of 100 nM tunicamycin response; reporter increase, % at 12.5 µM; 0.23% of 360,000 active; AID 588692;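 active = mean luciferase reporter signal, scaled so untreated is 0 and the glycosylation-blocking control 100, at or above a set limit in every replicate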;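 also: luciferase carries N-glycosylation sites so blocking glycosylation raises the light; 0% = median of neutral control wells and 100% = median of 100 nM tunicamycin wells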
RAD52 anneal inh = inhibitors of human RAD52 DNA annealing | recombinant RAD52 DNA annealing, FRET fluorescence | inhibition, % at 18.7 µM | 0.46% of 360,000 active | AID 651710;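 active = every replicate showing at least 50% inhibition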
MLL AF4-AF9 inh = blocks AF4 peptide binding to human AF9 | AlphaScreen, biotin-AF4 peptide binding to FLAG-AF9 | inhibition, % at 10 µM | 0.47% of 350,000 active | AID 651704;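 active = every replicate reaching a set inhibition limit, whatever the replicate mean, cut at about 25% in these data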;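 also: 0% = plate neutral control median and 100% = total signal loss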
RAD54 inh = blocks human RAD54 Holliday junction branch migration; FAM/BHQ fluorescence; inhibition, % at 10.4 µM; 0.14% of 360,000 active; AID 602329;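 active = mean normalized replicate activity at least 40 and at least half of replicates scoring 40 or more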;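 also: 0% = median of neutral control wells and 100% = median of positive control wells; inhibitors cause a drop in the FAM fluorescence signal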
NSD2 HMT inh = blocks human histone methyltransferase NSD2 | O96028 | NSD2 peptide methylation, AlphaScreen, 120 min | inhibition, % at 12.5 µM | 0.54% of 310,000 active; in the data active = inhibition above about 50%
Target sequence (O96028 whole entry, looked up): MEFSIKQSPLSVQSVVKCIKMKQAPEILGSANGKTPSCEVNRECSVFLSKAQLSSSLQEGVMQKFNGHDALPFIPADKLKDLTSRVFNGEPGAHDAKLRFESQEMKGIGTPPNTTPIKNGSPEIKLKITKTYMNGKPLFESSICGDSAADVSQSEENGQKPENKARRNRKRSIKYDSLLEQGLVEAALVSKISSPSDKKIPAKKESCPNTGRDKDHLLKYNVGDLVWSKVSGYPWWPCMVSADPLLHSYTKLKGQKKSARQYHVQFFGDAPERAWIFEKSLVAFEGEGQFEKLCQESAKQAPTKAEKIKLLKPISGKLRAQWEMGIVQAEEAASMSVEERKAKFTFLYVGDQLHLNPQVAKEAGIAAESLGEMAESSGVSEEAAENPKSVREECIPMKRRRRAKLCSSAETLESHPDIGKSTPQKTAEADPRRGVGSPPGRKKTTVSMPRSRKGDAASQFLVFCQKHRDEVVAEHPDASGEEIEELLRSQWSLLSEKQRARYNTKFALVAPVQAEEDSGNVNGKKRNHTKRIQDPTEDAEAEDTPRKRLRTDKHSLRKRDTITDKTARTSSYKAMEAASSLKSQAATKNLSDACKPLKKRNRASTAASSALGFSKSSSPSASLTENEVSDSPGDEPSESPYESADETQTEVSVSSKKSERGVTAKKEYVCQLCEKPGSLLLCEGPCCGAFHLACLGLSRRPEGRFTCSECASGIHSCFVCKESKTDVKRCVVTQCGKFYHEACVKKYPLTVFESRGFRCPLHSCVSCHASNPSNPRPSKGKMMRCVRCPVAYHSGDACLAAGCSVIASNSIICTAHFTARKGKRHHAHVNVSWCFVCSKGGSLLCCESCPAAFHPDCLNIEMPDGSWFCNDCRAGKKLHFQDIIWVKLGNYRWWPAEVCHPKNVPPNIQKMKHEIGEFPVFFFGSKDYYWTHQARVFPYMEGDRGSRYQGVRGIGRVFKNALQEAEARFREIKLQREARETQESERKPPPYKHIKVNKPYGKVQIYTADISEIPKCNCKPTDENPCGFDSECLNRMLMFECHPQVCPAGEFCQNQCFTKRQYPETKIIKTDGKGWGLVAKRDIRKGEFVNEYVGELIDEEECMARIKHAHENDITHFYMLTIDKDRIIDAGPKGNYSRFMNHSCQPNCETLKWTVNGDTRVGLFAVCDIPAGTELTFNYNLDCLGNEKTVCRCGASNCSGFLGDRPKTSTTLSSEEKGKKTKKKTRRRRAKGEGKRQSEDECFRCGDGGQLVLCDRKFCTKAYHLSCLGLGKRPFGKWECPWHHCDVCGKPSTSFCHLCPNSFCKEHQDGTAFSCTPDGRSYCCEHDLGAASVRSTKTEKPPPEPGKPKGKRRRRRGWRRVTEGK
FN deposit inh = fibronectin deposition inhibition. AH1F fibroblasts, Alexa488-fibronectin deposition fluorescence, overnight. inhibition, % at 12.6 µM. 0.086% of 350,000 active;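 active = mean inhibition across replicates of 30% or more, regardless of how many single replicates reach that level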;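 also: positive control wells lacked labelled fibronectin entirely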
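Assay system: AH1F fibroblast monolayer, labelled fibronectin deposition. Amount: 10000 cells per well. Also added: labelled fibronectin 24 nM. Compound: single-point pinned compound. Incubation: cell attachment 1 h, compound and FN exposure overnight. Detection: fluorescence after three HBSS washes, excitation 485 nm, emission 525 nm. Read-out: inhibition of fibronectin deposition signal.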
Numbers without * were called inactive; ! = not confirmed by another sample. Hits are enriched below; roughly 1.2% of the tested compounds scored in any of these assays.

What do the screens show for `C[C@@H]1CN([C@H](C)CO)C(=O)c2cc(NS(=O)(=O)c3ccc(Cl)cc3)ccc2O[C@@H](C)CCCCO[C@H]1CN(C)Cc1ccc2c(c1)OCO2`?
RAD52 anneal inh: 52*!; MLL AF4-AF9 inh: 14; RAD54 inh: -2; FN deposit inh: -5

What do the screens show for `OCC(CCc1c[nH]c2ccccc12)c1c[nH]c2ccccc12` (centres undefined)?
RAD52 anneal inh: -3; MLL AF4-AF9 inh: 41*; NSD2 HMT inh: 23; FN deposit inh: 13

Results for O=C(NC1CCC1)[C@@H]1[C@@H](CO)[C@@H]2Cn3c(ccc(-c4ccccc4)c3=O)[C@@H]2N1CCc1ccccc1 ?
RAD52 anneal inh: 2; MLL AF4-AF9 inh: -5; RAD54 inh: 0

Results for O=C(Nc1cccc(F)c1)c1cc(S(=O)(=O)N2CCOCC2)ccc1N1CCCC1 ?
N-glyco inh: 28*; RAD54 inh: -11; NSD2 HMT inh: 3

What do the screens show for `O=C(N/N=C/c1ccco1)c1cc(-c2ccncc2)nc2ccccc12`?
N-glyco inh: 28*; RAD52 anneal inh: -10; MLL AF4-AF9 inh: 3; RAD54 inh: 6; NSD2 HMT inh: 0; FN deposit inh: 2

How did COc1ccc(NC(=O)N2CC[C@@H]3[C@H]2c2cc(-c4cccc(F)c4)ccc2N(C)[C@H]3CO)cc1 do in these assays?
MLL AF4-AF9 inh: -4; RAD54 inh: -3; FN deposit inh: -11

How did O=C(CCl)Nc1ccc(N2CCCCCC2)cc1 do in these assays?
N-glyco inh: 4; RAD52 anneal inh: 41; MLL AF4-AF9 inh: 51*; RAD54 inh: 12; NSD2 HMT inh: 23; FN deposit inh: -9

How did Cc1[nH]c2ccccc2c1C(=O)CSc1nnc(C2CC2)o1 do in these assays?
N-glyco inh: 0; RAD52 anneal inh: -5; MLL AF4-AF9 inh: 26*; RAD54 inh: -5; NSD2 HMT inh: 0; FN deposit inh: -12

What do the screens show for `CCCN(C)C[C@@H]1OCCCC[C@H](C)Oc2ccc(NC(=O)Nc3ccc(F)cc3)cc2C(=O)N([C@H](C)CO)C[C@@H]1C`?
RAD52 anneal inh: 53*; MLL AF4-AF9 inh: 6; RAD54 inh: 4

Results for O=C1Nc2c(Cl)cc(Cl)cc2C1=O ?
N-glyco inh: 6; RAD52 anneal inh: 1; MLL AF4-AF9 inh: 2; RAD54 inh: 1; NSD2 HMT inh: 118*; FN deposit inh: 4

Results for CCc1nc2ccc(C(=O)NC3CCN(C)CC3)cn2c1N(C)CCC(C)C ?
N-glyco inh: -3; RAD52 anneal inh: -2; MLL AF4-AF9 inh: 4; RAD54 inh: 16; NSD2 HMT inh: 5; FN deposit inh: 3

How did C[C@@]12C(=O)N(c3cccc(Cl)c3)C(=O)N1[C@@H]1c3ccccc3OC[C@@H]1[C@H]2c1ccccc1 do in these assays?
N-glyco inh: -2; RAD52 anneal inh: -4; MLL AF4-AF9 inh: 43*; RAD54 inh: 8; FN deposit inh: 3

How did CN(N=Nc1ccc([N+](=O)[O-])cc1)c1ccccc1 do in these assays?
N-glyco inh: -2; RAD52 anneal inh: inactive; MLL AF4-AF9 inh: 7; RAD54 inh: -2; NSD2 HMT inh: 1; FN deposit inh: 17

What do the screens show for `COc1ccccc1-c1nnc2n1N=C(c1ccc(O)c(O)c1)CS2`?
N-glyco inh: 10; RAD54 inh: -6; NSD2 HMT inh: 56*

Results for O=C(CN1C(=O)/C(=C/c2ccco2)SC1=S)Nc1ccc(C(=O)O)c(O)c1 ?
N-glyco inh: 0; RAD52 anneal inh: -216; MLL AF4-AF9 inh: 6; RAD54 inh: -24; NSD2 HMT inh: 135*; FN deposit inh: -2

What do the screens show for `O=C(C[C@H]1CC[C@H](NC(=O)C2CC2)[C@H](CO)O1)NCC1CC1`?
RAD52 anneal inh: -2; MLL AF4-AF9 inh: -2; RAD54 inh: -7

Results for Nc1ccccc1N=Nc1ccccc1N ?
N-glyco inh: -3; RAD52 anneal inh: -14; MLL AF4-AF9 inh: inconclusive; RAD54 inh: 3; FN deposit inh: 1

What do the screens show for `O=C(C[C@@H]1CC[C@H]2[C@@H](COC[C@H](O)CN2S(=O)(=O)c2ccccc2)O1)NCc1ccc(-c2ccccc2)cc1`?
RAD52 anneal inh: 80*; MLL AF4-AF9 inh: 14; RAD54 inh: -7; FN deposit inh: -14

What do the screens show for `C=C(C)C(=O)Oc1ccc(N=Nc2ccc(C)cc2)ccc1=O`?
N-glyco inh: 9; RAD52 anneal inh: -19; MLL AF4-AF9 inh: 28*; RAD54 inh: -12; NSD2 HMT inh: 13; FN deposit inh: -6

Results for O=C(C1CCCC1)N1C[C@@H]2[C@H](c3ccccc31)[C@H](CO)N2C(=O)Nc1cccc(F)c1 ?
RAD52 anneal inh: -7; MLL AF4-AF9 inh: -1; RAD54 inh: -1; FN deposit inh: -6

How did C[C@H](CO)N1C[C@H](C)[C@H](CN(C)Cc2ccccc2)Oc2cc(C#C[C@@H](C)O)ccc2S1(=O)=O do in these assays?
RAD52 anneal inh: -12; MLL AF4-AF9 inh: -1; RAD54 inh: 1; FN deposit inh: 7

How did CCOc1ccc(C2=Nn3c(nnc3-c3ccccc3OC)SC2)cc1 do in these assays?
N-glyco inh: 10; RAD54 inh: -5; NSD2 HMT inh: 8

Results for COc1cccc(S(=O)(=O)N2CC[C@H]3[C@H](CO)Nc4ccc(-c5ccc(C#N)cc5)cc4[C@H]32)c1 ?
RAD54 inh: 3; FN deposit inh: 19

What do the screens show for `C[C@@H]1CN([C@@H](C)CO)S(=O)(=O)c2ccc(/C=C/c3ccccc3)cc2O[C@H]1CN(C)Cc1cncnc1`?
RAD52 anneal inh: 18; MLL AF4-AF9 inh: 14; RAD54 inh: -2

What do the screens show for `CCOC(=O)c1nnn(-c2ccc(OC)cc2)c1N`?
N-glyco inh: -2; RAD54 inh: 5; NSD2 HMT inh: -1; FN deposit inh: 32*

Results for COc1cccc(Oc2ccc(C(F)(F)F)cc2NC(=O)CN2C(=O)NC3(CCCC3)C2=O)c1 ?
N-glyco inh: 86*; RAD52 anneal inh: 3; MLL AF4-AF9 inh: -2; RAD54 inh: 3; NSD2 HMT inh: -3; FN deposit inh: -1

How did Oc1c(CN2CCOCC2)cc(CN2CCOCC2)cc1CN1CCOCC1 do in these assays?
N-glyco inh: -2; RAD52 anneal inh: 4; MLL AF4-AF9 inh: -3; RAD54 inh: 2; NSD2 HMT inh: -1; FN deposit inh: 12

What do the screens show for `C[C@@H]1CN([C@H](C)CO)C(=O)Cc2cc(NC(=O)CCN3CCOCC3)ccc2O[C@@H]1CN(C)Cc1ccccc1`?
RAD52 anneal inh: -5; MLL AF4-AF9 inh: 4; RAD54 inh: -4

What do the screens show for `COC1=C(Nc2ccc(O)cc2)C(=O)c2ccccc2C1=O`?
N-glyco inh: -1; RAD52 anneal inh: -4; MLL AF4-AF9 inh: 50*; NSD2 HMT inh: 46; FN deposit inh: -4

What do the screens show for `CC=Cc1ccc2n(c1=O)C[C@H]1[C@H](CO)[C@@H](C(=O)Nc3ccccc3)[C@@H]2N1C(=O)CC1CC1` (mixture of isomers)?
RAD52 anneal inh: 9; MLL AF4-AF9 inh: -5; RAD54 inh: 1
